Hits are enriched below; roughly 1.9% of the tested compounds scored in any of these assays.
Rce1 inhib – yeast Rce1p protease inhibitors, primary screen, biochemical, fluorescence, cell-free homogeneous | CAAX prenyl protease 2 (Saccharomyces cerevisiae (strain ATCC 204508 / S288c)), Q03530 | yeast membranes, quenched prenylated peptide cleavage fluorescence | calls only | actives 0.27% (n = 290,000);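 active = fall in fluorescence gain of 50% or more versus controls, with final raw signal at or below 3038400; inconclusive = same 50% fall but final raw signal above 3038400; inactive = fall in fluorescence gain under 50%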
Target sequence (Q03530 whole entry, looked up): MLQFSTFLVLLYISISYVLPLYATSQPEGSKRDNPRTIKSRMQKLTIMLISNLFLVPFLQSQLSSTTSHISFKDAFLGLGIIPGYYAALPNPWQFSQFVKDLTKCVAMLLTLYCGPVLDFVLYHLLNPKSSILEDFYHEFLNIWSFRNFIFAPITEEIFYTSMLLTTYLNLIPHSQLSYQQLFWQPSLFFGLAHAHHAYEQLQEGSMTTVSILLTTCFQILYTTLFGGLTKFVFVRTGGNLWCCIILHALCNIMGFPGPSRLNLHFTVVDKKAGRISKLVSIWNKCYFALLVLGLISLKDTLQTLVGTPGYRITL
beta cell repl – inducers of MIN6 beta-cell proliferation, primary screen, ATP luminescence, uHTS | MIN6 cells proliferation, ATPlite luminescence, 48 h; cells starved in 0.2% serum; 100% = growth in 10% serum | proliferation, % at 10 µM | actives 0.29% (n = 330,000) | AID 2380, 2010;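 active = compounds whose signal lies at least 3.5 SD above the mean of all wells on their plate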
T cell HTS – modulators of CD8 T cell-vesicle binding, primary screen, mouse 2C CD8+ T cells, flow cytometry; 2C CD8+ T cell-vesicle binding; active compounds read low; response (vesicle binding), % at 7 µM; actives 0.068% (n = 330,000); AID 2052, 2009;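 active = response, share of CD8 T cells binding vesicles, and their 90th percentile fluorescence all below set limits, cut at about 80% in these data, passing the limit was not always enough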;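 note: values below 100% mean blocked vesicle binding to the CD8+ T cells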
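Read-out – percent CD8+ FL2 mean versus row control · System – murine 2C transgenic CD8+ T lymphocytes · Times – 1.5 h cell–vesicle binding at 37 °C, then 20 min icy labelling · Control set – naked vesicles low, QL9 vesicles with vehicle high · Detection – cytometric PE anti-B7-1 and Alexa647 anti-CD8 signals after 1% paraformaldehyde fixation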
Yeast superoxide – reduction of superoxide in aged yeast, primary screen, HTS; superoxide response (% of plate mean), % at 10 µM; S. cerevisiae aged cells, superoxide DHE fluorescence; active compounds read low; AID 2690, 2010; actives 0.18% (n = 330,000);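 active = superoxide response under a set limit, about three screen SD below normal, cut at about 65% in these data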;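 note: yeast aged for seven days with compound at 30 °C before DHE staining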
V-ATPase pHluor – regulators of yeast V-ATPase proton pumping, primary screen, pHLuorin cytosolic pH fluorescence; AID 504577, 2011; S. cerevisiae; response, % at 10 µM; actives 0.37% (n = 350,000); in the data active = response mostly above about 7.3%, no sharp cut-off; inactive = mostly below about 5.4%; note: actives read high
KLK7 zymogen act – proKLK7 zymogen activators, primary screen, biochemical, fluorescence intensity | Kallikrein-7 (Homo sapiens), P49862 | purified proKLK7, EDANS-DABCYL substrate fluorescence; 100% is mature enzyme control, 0% vehicle | activation, % at 7 µM | actives 0.9% (n = 370,000) | AID 652039, 2013;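 active = activation above the mean of all tested compounds plus 3 SD, computed per campaign excluding outliers beyond control limits, cut at about 13% in these data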
Target sequence (P49862 whole entry, looked up): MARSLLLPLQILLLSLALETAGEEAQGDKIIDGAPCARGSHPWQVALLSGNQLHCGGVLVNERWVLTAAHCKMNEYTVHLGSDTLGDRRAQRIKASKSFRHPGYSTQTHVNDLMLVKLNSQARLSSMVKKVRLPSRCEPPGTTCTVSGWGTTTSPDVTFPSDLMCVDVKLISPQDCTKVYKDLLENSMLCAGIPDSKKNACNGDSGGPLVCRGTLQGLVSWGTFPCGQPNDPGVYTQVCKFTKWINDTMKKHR
KLK7 act conf – proKLK7 zymogen activators, confirmation, biochemical, fluorescence intensity, triplicate | shares compounds with KLK7 zymogen act | purified proKLK7, EDANS-DABCYL substrate fluorescence; scaled: vehicle 0, mature enzyme 100 | activation, % at 7 µM | AID 686949, 2013 | actives 68% (n = 3,200);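 active = activation, as change over the incubation, above the mean of all tested compounds plus 3 SD, cut at about 13% in these data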
EDANS interfere – EDANS-DABCYL substrate optical interference, artefact control for kallikrein-7 zymogen activator project, biochemical, fluorescence intensity, high throughput | shares compounds with KLK7 zymogen act | no enzyme, 4 h; solvent 0%, active enzyme control 100% | activation, % at 7 µM | actives 80% (n = 3,200);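 active = activation above the all-compound mean plus 3 SD, ignoring values outside control-based bounds, cut at about 4.8% in these data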;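 note: value is the 4 h activation minus the activation read at time zero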
K7 EDANS ctr – counter-screen for kallikrein-7 activators: EDANS-DABCYL interference, dose response | shares compounds with KLK7 zymogen act | EDANS-DABCYL peptide fluorescence interference, no enzyme | EC50, µM | actives 20% (n = 250);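 active = compounds that raise the fluorescence signal in this interference counterscreen, with EC50 at or below 10 µM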;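 note: intact quenched peptide substrate alone read at 355 nm excitation and 520 nm emission; signal is fluorescence gain from T0 to T4 after four hours at room temperature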
A number is an active result; 0 = inactive; ? = inconclusive; - = no result shown; + = active, no number.

SMILES	Rce1 inhib	beta cell repl	T cell HTS	Yeast superoxide	V-ATPase pHluor	KLK7 zymogen act	KLK7 act conf	EDANS interfere	others
O=C(NCc1ccc2c(c1)OCO2)C(=O)Nc1cc2c3c(c1)CC(=O)N3CCC2	0	0	0	0	0	0	-	-
Cc1cc(C)c(C#N)c(SCC(=O)Nc2cccc(S(=O)(=O)N3CCCC3)c2)n1	-	0	-	-	0	0	-	-
O=c1oc2c(CN3CCCCC3)c(O)ccc2c2c1CCCC2	?	0	0	0	0	62	66	70
Cc1cc2nc(/C=C/c3nc4cc(C)c(C)cc4[nH]3)[nH]c2cc1C	0	-	0	0	0	0	-	-
CC(=O)c1ccc(Sc2ccccc2N)c([N+](=O)[O-])c1	0	0	0	0	0	15	0	0
CCOC(=O)c1c2ccc(OCC(=O)NN)cc2n2ccccc12	0	0	0	0	0	49	0	0
COc1ccccc1-c1nc(COc2ccc(Cl)cc2Cl)no1	0	0	0	0	0	0	-	-
O=C(CN1CCc2ccccc2C1)Nc1ccccc1Cl	0	0	0	0	0	0	-	-
CC1CCCCN1C(=O)C1CCN(S(=O)(=O)c2ccc(-n3cnnn3)cc2)CC1 (stereo unspecified)	0	0	0	0	0	0	-	-
Cc1[nH]nc2c1C(c1ccc(F)cc1)C1=C(CC(C)(C)CC1=O)N2 (stereo unspecified)	+	0	0	0	0	14.2	0	11.9
Cc1ccc(-c2cc(C(=O)OC3CCOC3=O)c3ccccc3n2)c(C)c1 (stereo unspecified)	0	0	0	0	0	0	-	-
COC(=O)Cc1c(C)c2ccc(O)c(CN3CCCC(C)C3)c2oc1=O (stereo unspecified)	?	0	0	0	-	53	76	75
Cc1ccc(S(=O)(=O)N2CCC(C(=O)Nc3ccc(S(=O)(=O)N4CCCC4)cc3)CC2)cc1	0	0	0	0	0	0	-	-
CC(CNC(=O)CCc1ccccc1)NC(=O)CCc1ccccc1 (stereo unspecified)	0	0	0	0	0	0	-	-
CS(=O)(=O)NN1C(=O)c2ccccc2NC1c1ccccc1 (stereo unspecified)	-	0	0	0	0	79.0	0	14.9
CC(=O)Oc1ccccc1C(=O)C=Cc1cccc([N+](=O)[O-])c1	-	-	-	-	0	0	-	-
COc1ccc(CC(=O)NCCS(=O)(=O)N2CCN(c3ccccc3)CC2)cc1OC	0	0	0	0	0	0	-	-
CCCCNC(=O)c1cc2c(=O)n3cccc(C)c3nc2n(Cc2ccncc2)c1=N	0	0	0	0	0	45	0	0
Cc1cccc(C)c1C(O)c1ncc(-c2ccccc2C(F)(F)F)[nH]1 (stereo unspecified)	-	-	-	-	-	0	-	-
COc1ccccc1Oc1c(C)oc2c(CN(C)C)c(O)ccc2c1=O	0	0	0	0	0	51	66	71
Cc1ccc(-c2[nH]c(-c3ccc(C(=O)O)cc3)nc2-c2ccccc2)cc1	?	0	0	0	0	33	67	69
CC(Nc1ccc2c(c1)OCCO2)C(=O)Nc1ccc2c(c1)OCO2 (stereo unspecified)	0	0	0	0	0	48.9	39.4	51.8
C[C@H](CO)N1C[C@H](C)[C@@H](CN(C)C(=O)Nc2ccc3c(c2)OCO3)Oc2ccc(NC(=O)CCN3CCOCC3)cc2C1=O	-	0	0	0	0	0	-	-
CCN(CC)Cc1c(O)c(Cl)cc2c3c(c(=O)oc12)CCCC3	0	0	0	0	0	49	66	75
COc1ccc(OC)c(/C=N/n2c(COc3ccccc3)n[nH]c2=S)c1	0	0	0	0	0	19.9	43.1	37.3
SMILES	Rce1 inhib	beta cell repl	T cell HTS	Yeast superoxide	V-ATPase pHluor	KLK7 zymogen act	KLK7 act conf	EDANS interfere	others
Cc1ccccc1NC(=O)c1ccc2c(c1)N(C)CCS2	0	0	0	0	0	0	-	-
COc1cc(C2N(C)C(=O)c3ccccc3N2C)ccc1O (stereo unspecified)	0	0	0	0	0	46	43	42
Clc1ccc2nc3ccccn3c2c1	0	0	0	0	0	22	41	44
CCOC1=C2CN(S(=O)(=O)c3ccc(C)cc3)C(c3cccc(Cl)c3)CC2N(S(=O)(=O)c2ccc(C)cc2)C(c2ccncc2)C1 (stereo unspecified)	-	-	-	-	-	0	-	-
COc1ccc(NC(=O)C2CCCN(C(=O)c3ccc(Cl)cc3)C2)cc1Cl (stereo unspecified)	-	0	0	0	0	0	-	-
COC(=O)C1=C(C)N(Cc2cccc(C(F)(F)F)c2)C(=NCc2ccc3c(c2)OCO3)NC1c1cccc(Cl)c1 (stereo unspecified)	-	-	-	-	-	0	-	-
O=C(COC(=O)c1ccccc1NCCO)NCc1cccs1	0	0	0	0	0	17.6	19.3	20.6
COc1ccc(S(=O)(=O)N2CCOCC2)cc1NC(=O)COC(=O)CCS(=O)(=O)c1ccc(C)cc1	-	-	-	-	0	0	-	-
Cc1cc(=O)oc2cc(N3C(=O)CC(Cc4ccccc4)C3=O)ccc12 (stereo unspecified)	0	0	0	0	0	19	25	23
CCNC(=O)/C(C#N)=C/c1c(N2CCCCCC2)nc2ccccn2c1=O	0	0	0	0	0	0	-	-
Cc1ccc(NC(=O)CN(C)C(=O)C(C)OC(=O)c2ccccc2NCCO)cc1 (stereo unspecified)	0	0	0	0	0	21.0	0	0
CC1(C)O[C@@H]2[C@H](O1)[C@@H](O)C[C@H]2n1cnc2c(Cl)ncnc21	-	-	-	-	-	0	-	-
CC(=O)Nc1cc2c3c(cccc3c1)-c1ccccc1-2	-	-	-	-	0	89	28	0	K7 EDANS ctr=9.9
C=CC[C@H](CC(=O)OC(C)(C)C)C(=O)OC[C@@H]1CCCN1C(=O)[C@@H](CC=C)CC(=O)N[C@H](CO)Cc1ccccc1	-	0	0	0	0	0	-	-
CCOC(=O)Cc1cc(=O)n2[nH]c(C)c(C#N)c2n1	0	0	0	0	0	0	-	-
COc1cc(OC)c2c(C)cc(=O)oc2c1	0	0	0	0	0	32.4	37.7	48.0
CCCCNC(=O)c1cc2c(=O)n3cccc(C)c3nc2n(CCN2CCOCC2)c1=N	0	0	0	0	0	16	0	10
CCOC(=O)CC(=O)CSc1nc2c(c(C)c1C#N)CCC2	0	0	0	0	0	44.7	74.5	70.4
C/C(=N\NC(=O)c1ccc(CN2CCc3ccccc3C2)cc1)c1ccccc1O	0	0	0	0	0	0	-	-
COCCNC(=S)NCCCNc1nc2cc3c(cc2cc1C#N)OCO3	0	0	0	0	0	25	14	19
